Data: ChEMBL document CHEMBL2016433 (Bioorg Med Chem, 2012)
Activity calls are given as the source filed them.

Key:
U-937 [1] = test: Induction of cell death in human U937 cells assessed at 1 to 100 microM after 24 hrs by trypan blue exclusion method relative to untreated control; format: functional
Procedure, shortened: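 U937 cells (5×10^4 per well) exposed for 24 h at 37 °C, 5% CO₂ to 1 in 10 serial dilutions from 1 to 100 µM in RPMI-1640 with 5% FBS. Compounds came from 20 mM stocks in DMSO or medium. Controls got vehicle at equal amounts. Membrane-permeable cells were counted by trypan blue exclusion in a haemocytometer and expressed as percent. Mean and standard deviation from at least three determinations.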

U-937 [2] = test: Cytotoxicity against human U937 cells assessed as induction of cell death at 1 to 100 microM after 24 hrs by trypan blue exclusion method; format: functional, cell-based
U-937 [3] = test: Induction of apoptosis in human U937 cells after 24 hrs by acridine orange staining based microscopy; format: functional, cell-based
Procedure, shortened: (§1)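 U937 cells were treated for 24 h at 37 °C with 1–100 µM compound or vehicle, then stained with acridine orange. Over 600 cells were scored by fluorescence microscopy; apoptosis was defined as uniformly stained nuclei with chromatin condensation or nuclear fragmentation. Mean and SD of at least three determinations.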

U-937 [4] = test: Cytostatic against human U937 cells assessed as reduction in absolute number of total cells after 24 hrs by haemocytometry; format: functional, cell-based
Procedure, shortened: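 U937 cells, 5×10^4 per well in RPMI-1640 with 5% FBS, 2 mM L-glutamine and penicillin-streptomycin, were exposed to 1 in 10 serial dilutions from 100 µM to 1 µM (stocks 20 mM in DMSO or medium), or to vehicle, for 24 h at 37 °C in CO₂. Total cells were counted by haemocytometer; mean and SD of at least three determinations.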

U-937 [5] = test: Induction of apoptosis in human U937 cells at 100 uM after 24 hrs by acridine orange staining based microscopy; format: functional, cell-based; procedure, shortened: as §1
THP-1 [6] = test: Cytotoxicity against human THP1 cells after 24 hrs by trypan blue exclusion assay; format: functional
HT-29 [7] = test: Cytotoxicity against human HT-29 cells assessed as compound concentration causing 30% reduction in formazan product formation after 48 hrs by MTS assay; format: functional; conditions: HT-29, 48 h
Procedure, shortened: (§2)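 HT-29, HepG2 and MCF7 cells were exposed to increasing concentrations for 48 h. MTS reagent was then added directly to the wells, incubated a further 4 h, and absorbance read at 490 nm. MAIC30 is the concentration reducing formazan formation by 30%, from a best-fit curve versus log concentration.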

HeLa [8] = test: Cytotoxicity against human HeLa cells assessed as cell viability after 24 hrs; format: functional, cell-based
Procedure, shortened: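 MOLT-3, THP-1 and HeLa cells were treated with increasing concentrations for 24 h at 37 °C, 5% CO₂. Total cells were counted by haemocytometer with trypan blue. IC50 is the concentration cutting total cell count by 50%, taken from a best-fit curve of the value versus log concentration.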

HepG2 [9] = test: Cytotoxicity against human HepG2 cells after 48 hrs by trypan blue exclusion assay; format: functional
Procedure, shortened: (§3)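 Adherent HT-29, HepG2 and MCF7 cells were seeded in 96 wells with increasing concentrations and incubated 48 h at 37 °C, 5% CO₂. Trypan blue exclusion was done directly in the culture wells. CC30 is the concentration giving 30% cytotoxicity, from a best-fit curve versus log concentration.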

THP-1 [10] = test: Cytotoxicity against human THP1 cells assessed as cell viability after 24 hrs; format: functional, cell-based; conditions: THP-1, 24 h
HepG2 [11] = test: Cytotoxicity against human HepG2 cells assessed as cell viability after 48 hrs; format: functional, cell-based; conditions: HepG2, 48 h
Procedure, shortened: (§4)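 HT-29, HepG2 and MCF7 cells were treated in wells with increasing concentrations for 48 h at 37 °C, 5% CO₂. Total cell count was taken by haemocytometer. IC50 is the concentration inhibiting total count by 50%, from a best-fit curve of the value versus log concentration.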

HepG2 [12] = test: Cytotoxicity against human HepG2 cells assessed as compound concentration causing 30% reduction in formazan product formation after 48 hrs by MTS assay; format: functional; conditions: HepG2, 48 h; procedure, shortened: as §2
THP-1 [13] = test: Induction of apoptosis in human THP1 cells after 24 hrs by acridine orange staining based fluorescence microscopy; format: functional
Procedure, shortened: (§5)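 HeLa, MOLT-3 and THP-1 cells were treated with increasing concentrations for 24 h, then stained with acridine orange and more than 600 cells scored by fluorescence microscopy for condensed or fragmented nuclei. AC30 is the concentration giving 30% apoptotic cells, from a best-fit curve versus log concentration.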

MOLT-3 [14] = test: Cytotoxicity against human MOLT3 cells assessed as cell viability after 24 hrs; format: functional, cell-based; conditions: MOLT-3, 24 h
HeLa [15] = test: Cytotoxicity against human HeLa cells after 24 hrs by trypan blue exclusion assay; format: functional
Procedure, shortened: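 MOLT-3, THP-1 or HeLa cells were grown in RPMI 1640 with 5–10% FBS; for THP-1 the medium also held 10 mM HEPES, 1 mM pyruvate and 4.5 g/L glucose. Cells were seeded in 96 wells with increasing compound concentrations and incubated 24 h at 37 °C, 5% CO₂. CC30 is the concentration giving 30% trypan blue-positive cells, taken from a best-fit curve of y versus log x.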

MCF7 [16] = test: Cytotoxicity against human MCF7 cells assessed as compound concentration causing 30% reduction in formazan product formation after 48 hrs by MTS assay; format: functional; conditions: MCF7, 48 h; procedure, shortened: as §2
HT-29 [17] = test: Cytotoxicity against human HT-29 cells assessed as cell viability after 48 hrs; format: functional, cell-based; conditions: HT-29, 48 h; procedure, shortened: as §4
MCF7 [18] = test: Cytotoxicity against human MCF7 cells assessed as cell viability after 48 hrs; format: functional, cell-based; conditions: MCF7, 48 h; procedure, shortened: as §4
U-937 [19] = test: Induction of apoptosis in human U937 cells expressing pMEP assessed as expression of Bcl-2 protein at 1 to 100 uM by acridine orange based microscopy; format: functional, cell-based
Procedure, shortened: (§6)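 U937 stable transfectants carrying murine bcl-2 (U937mBCL2) or empty pMEP vector were kept in medium with hygromycin B 50 µg/mL. They were treated for 24 h with compound or DMSO. Apoptotic nuclei were scored by fluorescence microscopy after acridine orange staining; mean and SD of three determinations.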

MOLT-3 [20] = test: Cytotoxicity against human MOLT3 cells after 24 hrs by trypan blue exclusion assay; format: functional
MOLT-3 [21] = test: Induction of apoptosis in human MOLT3 cells after 24 hrs by acridine orange staining based fluorescence microscopy; format: functional; procedure, shortened: as §5
HT-29 [22] = test: Cytotoxicity against human HT-29 cells after 48 hrs by trypan blue exclusion assay; format: functional; procedure, shortened: as §3
HeLa [23] = test: Induction of apoptosis in human HeLa cells after 24 hrs by acridine orange staining based fluorescence microscopy; format: functional; procedure, shortened: as §5
U-937 [24] = test: Induction of apoptosis in human U937 cells expressing mouse Bcl-2 gene assessed as expression of Bcl-2 protein at 1 to 100 uM by acridine orange based microscopy; format: functional, cell-based; procedure, shortened: as §6
MCF7 [25] = test: Cytotoxicity against human MCF7 cells after 48 hrs by trypan blue exclusion assay; format: functional; procedure, shortened: as §3

Structure (SMILES): CCc1c(CSS[C@@H]2O[C@H](CO)[C@@H](O)[C@H](O)[C@H]2O)c(CC)c(CSS[C@@H]2O[C@H](CO)[C@@H](O)[C@H](O)[C@H]2O)c(CC)c1CSS[C@@H]1O[C@H](CO)[C@@H](O)[C@H](O)[C@H]1O
- Activity (U-937 [1]): 25%
- Activity (U-937 [2]): Active
- Activity (U-937 [3]): inactive

Structure (SMILES): CCc1c(CSS[C@@H]2O[C@H](COC(C)=O)[C@H](OC(C)=O)[C@H](OC(C)=O)[C@H]2OC(C)=O)c(CC)c(CSS[C@@H]2O[C@H](COC(C)=O)[C@H](OC(C)=O)[C@H](OC(C)=O)[C@H]2OC(C)=O)c(CC)c1CSS[C@@H]1O[C@H](COC(C)=O)[C@H](OC(C)=O)[C@H](OC(C)=O)[C@H]1OC(C)=O
- Activity (U-937 [1]): 25%
- Activity (U-937 [2]): inactive
- Activity (U-937 [3]): inactive
- Activity (U-937 [4]): Dose-dependent effect

Structure (SMILES): CC(=O)OC[C@H]1O[C@@H](SSCc2ccc(CSS[C@@H]3O[C@H](COC(C)=O)[C@H](OC(C)=O)[C@H](OC(C)=O)[C@H]3OC(C)=O)cc2)[C@H](OC(C)=O)[C@@H](OC(C)=O)[C@H]1OC(C)=O
- Activity (U-937 [5]): Active
- CC30 (THP-1 [6]): 93 µM
- IC30 (HT-29 [7]): 23 µM
- IC50 (HeLa [8]): > 100 µM
- CC30 (HepG2 [9]): 98 µM
- IC50 (THP-1 [10]): > 100 µM
- IC50 (HepG2 [11]): 51 µM
- IC30 (HepG2 [12]): 30 µM
- AC30 (THP-1 [13]): 88 µM
- Activity (U-937 [2]): Active
- IC50 (MOLT-3 [14]): > 100 µM
- CC30 (HeLa [15]): >100 µM
- IC30 (MCF7 [16]): 63 µM
- IC50 (HT-29 [17]): 63 µM
- IC50 (MCF7 [18]): 38 µM
- Activity (U-937 [19]): Active
- CC30 (MOLT-3 [20]): 29 µM
- AC30 (MOLT-3 [21]): 24 µM
- CC30 (HT-29 [22]): 61 µM
- AC30 (HeLa [23]): 62 µM
- Activity (U-937 [24]): inactive
- CC30 (MCF7 [25]): 69 µM

Structure (SMILES): CC(=O)OC[C@H]1O[C@@H](SSc2cccc(SS[C@@H]3O[C@H](COC(C)=O)[C@@H](OC(C)=O)[C@H](OC(C)=O)[C@H]3OC(C)=O)c2)[C@H](OC(C)=O)[C@@H](OC(C)=O)[C@@H]1OC(C)=O
- Activity (U-937 [2]): Active

Structure (SMILES): CC(=O)OC[C@H]1O[C@@H](SSCc2c(C)c(CSS[C@@H]3O[C@H](COC(C)=O)[C@@H](OC(C)=O)[C@H](OC(C)=O)[C@H]3OC(C)=O)c(C)c(CSS[C@@H]3O[C@H](COC(C)=O)[C@@H](OC(C)=O)[C@H](OC(C)=O)[C@H]3OC(C)=O)c2C)[C@H](OC(C)=O)[C@@H](OC(C)=O)[C@@H]1OC(C)=O
- Activity (U-937 [1]): 25%
- Activity (U-937 [2]): Active
- Activity (U-937 [3]): inactive

Structure (SMILES): Cc1c(CSS[C@@H]2O[C@H](CO)[C@@H](O)[C@H](O)[C@H]2O)c(C)c(CSS[C@@H]2O[C@H](CO)[C@@H](O)[C@H](O)[C@H]2O)c(C)c1CSS[C@@H]1O[C@H](CO)[C@@H](O)[C@H](O)[C@H]1O
- Activity (U-937 [1]): 25%
- Activity (U-937 [2]): Active
- Activity (U-937 [3]): inactive
